Active and inactive are the calls of the source. No cut-off for these calls is given here.
Legend:
[1] = tested on: Respiratory syncytial virus; experiment: Antiviral activity against RSV infected human Hep2 cells assessed as reduction of plaque formation treated 6 hrs after viral infection; type: functional, organism-based; settings: HEp-2
Outline: (§1)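 Plaque reduction in HEp-2 cells with compound added either 2 h before infection or 6 h after. Duplicate wells per dilution. Percent plaque reduction calculated against compound-free infected wells. Four independent experiments.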

[2] = tested on: Respiratory syncytial virus; experiment: Antiviral activity against RSV infected human Hep2 cells assessed as plaque reduction […] by plaque reduction assay; type: functional, HEp-2; design: scale not given: the % may be the effect or the level left
[3] = tested on: Respiratory syncytial virus; experiment: Antiviral activity against RSV infected human Hep2 cells assessed as reduction of plaque formation pretreated 2 hrs before viral infection; type: functional, organism-based; settings: HEp-2; outline: as §1
[4] = tested on: Respiratory syncytial virus; experiment: Drug resistance, ratio of EC50 for plaque picked RSV604-resistant RSV RSS from passage 2 to EC50 for DMSO-passaged wild type RSV RSS; type: functional
[5] = tested on: Respiratory syncytial virus; experiment: Antiviral activity against RSV RSS infected human Hep2 cells after 5 days by plaque reduction assay; type: functional, organism-based; settings: HEp-2, 120 h
Outline: (§2)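 HEp-2 monolayers in six-well plates infected with 0.2 ml of 500 PFU/ml virus. After 2 h, overlaid with DMEM, 2% FBS, 0.6% agarose plus compound dilution series. Incubated 5 days, formaldehyde-fixed, plaques stained with methylene blue or immunostained and counted. Activity expressed as percent of plaques in untreated infected wells.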

[6] = tested on: Respiratory syncytial virus; experiment: Antiviral activity against RSV B infected human Hep2 cells after 5 days by plaque reduction assay; type: functional, organism-based; settings: HEp-2, 120 h; outline: as §2
[7] = tested on: Respiratory syncytial virus; experiment: Antiviral activity against RSV Long infected human Hep2 cells after 5 days by plaque reduction assay; type: functional, organism-based; settings: HEp-2, 120 h; outline: as §2
[8] = tested on: Respiratory syncytial virus; experiment: Antiviral activity against plaque picked RSV604-resistant RSV RSS from passage 2 in human Hep2 cells by plaque reduction assay; type: functional, organism-based; settings: HEp-2; outline: as §2
[9] = Therapeutic index, CC50 for human Hep2 cells to EC50 for RSV RSS; type: cell-based, HEp-2; settings: read-out: Ratio CC50/EC50
Outline: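 Ratio of CC50 from uninfected HEp-2 XTT control plates to EC50 from RSV RSS-infected XTT plates, both read after 6 days.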

[10] = Cytotoxicity against RSV RSS infected human Hep2 cells after 6 days by XTT assay; type: cell-based, HEp-2
[11] = tested on: Respiratory syncytial virus; experiment: Antiviral activity against DMSO-passaged wild type RSV RSS infected human Hep2 cells by plaque reduction assay; type: functional, organism-based; settings: HEp-2; outline: as §2
[12] = tested on: Respiratory syncytial virus; experiment: Antiviral activity against RSV RSS infected human Hep2 cells assessed as reduction of viral antigen synthesis after 3 days by ELISA; type: functional, organism-based; settings: HEp-2, 72 h
Outline: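 HEp-2 cells seeded at 5 × 10³ per well in DMEM/10% FBS for 24 h, infected with RSV RSS at MOI about 0.02, serial compound dilutions for 3 days. Cells fixed and permeabilised in methanol-acetone, blocked in milk-Tween. Probed with mouse anti-RSV monoclonal then HRP anti-mouse. Developed with o-phenylenediamine/H2O2, absorbance […].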

[13] = tested on: Respiratory syncytial virus; experiment: Antiviral activity against RSV RSS infected human Hep2 cells assessed as inhibition of virus-induced cell death after 6 days by XTT assay; type: functional, organism-based; settings: HEp-2, 144 h
Outline: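 HEp-2 cells seeded at 4 × 10³ per well in DMEM with 10% FBS, infected next day with RSV RSS dosed to give about 80% cytopathic effect by day 6. Serial compound dilutions (top 10 μM, 0.5% DMSO) present throughout. Viability read by XTT reduction after 6 days. EC50 taken as 50% reduction in virus-induced cell death.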

[14] = tested on: Respiratory syncytial virus; experiment: Antiviral activity against RSV A2 infected human Hep2 cells after 5 days by plaque reduction assay; type: functional, organism-based; settings: A2, HEp-2, 120 h; outline: as §2
[15] = tested on: Respiratory syncytial virus; experiment: Antiviral activity against plaque picked A-33903-resistant RSV RSS from passage 2 in human Hep2 cells by plaque reduction assay; type: functional, organism-based; settings: HEp-2; outline: as §2
Bovine orthopneumovirus = experiment: Antiviral activity against bovine RSV snook infected human Hep2 cells after 5 days by plaque reduction assay; type: functional, organism-based, Bovine respiratory syncytial virus; settings: HEp-2, 120 h; outline: as §2
[16] = tested on: Respiratory syncytial virus; experiment: Drug resistance, ratio of EC50 for plaque picked A-33903-resistant RSV RSS from passage 2 to EC50 for DMSO-passaged wild type RSV RSS; type: functional
[17] = tested on: Respiratory syncytial virus; experiment: Drug resistance, ratio of EC50 for RSV RSS with N protein L139I mutation to EC50 for wild type RSV RSS; type: functional
[18] = tested on: Respiratory syncytial virus; experiment: Antiviral activity against 0.02 MOI RSV RSS infected human Hep2 cells assessed as inhibition of virus-induced cell death after 6 days by XTT assay; type: functional, organism-based; settings: HEp-2, 144 h
[19] = tested on: Respiratory syncytial virus; experiment: Antiviral activity against RSV RSS with N protein L139I mutation in human Hep2 cells after 5 days by plaque reduction assay; type: functional, organism-based; settings: HEp-2, 120 h; outline: as §2
[20] = tested on: Respiratory syncytial virus; experiment: Antiviral activity against recombinant RSV expressing GFP infected HAE cells assessed as lack of viral replication-dependent green fluorescence level at 2 uM by fluorescence microscopy; type: functional, organism-based
[21] = tested on: Respiratory syncytial virus; experiment: Antiviral activity against RSV B isolates infected human Hep2 cells after 5 days by plaque reduction assay; type: functional, organism-based; settings: HEp-2, 120 h; outline: as §2
[22] = tested on: Respiratory syncytial virus; experiment: Antiviral activity against RSV A isolates infected human Hep2 cells after 5 days by plaque reduction assay; type: functional, organism-based; settings: HEp-2, 120 h; outline: as §2
[23] = tested on: Respiratory syncytial virus; experiment: Drug resistance, ratio of EC50 for RSV RSS with N protein N105D mutation to EC50 for wild type RSV RSS; type: functional
[24] = tested on: Respiratory syncytial virus; experiment: Antiviral activity against RSV RSS with N protein I129L plus L139I mutant mutation in human Hep2 cells after 5 days by plaque reduction assay; type: functional, organism-based; settings: HEp-2, 120 h; outline: as §2
[25] = tested on: Pneumonia virus of mice 15; experiment: Antiviral activity against Pneumonia virus of mice 15 infected human Hep2 cells after 5 days by plaque reduction assay; type: functional, organism-based; settings: murine pneumonia virus, HEp-2, 120 h; outline: as §2
[26] = tested on: Respiratory syncytial virus; experiment: Antiviral activity against recombinant RSV expressing GFP infected HAE cells assessed as inhibition of viral replication at 2 uM by fluorescence microscopy; type: functional, organism-based
[27] = tested on: Respiratory syncytial virus; experiment: Antiviral activity against RSV RSS M2 mutant infected human Hep2 cells after 5 days by plaque reduction assay; type: functional, organism-based; settings: HEp-2, 120 h; outline: as §2
[28] = tested on: Respiratory syncytial virus; experiment: Antiviral activity against recombinant RSV expressing GFP infected HAE cells assessed as lack of viral replication-dependent green fluorescence level at 20 uM by fluorescence microscopy; type: functional, organism-based
[29] = tested on: Respiratory syncytial virus; experiment: Antiviral activity against recombinant RSV expressing GFP infected HAE cells assessed as lack of viral replication-dependent green fluorescence level at 10 uM by fluorescence microscopy; type: functional, organism-based
[30] = tested on: Respiratory syncytial virus; experiment: Drug resistance, ratio of EC50 for RSV RSS M2 mutant to EC50 for wild type RSV RSS; type: functional
[31] = tested on: Respiratory syncytial virus; experiment: Antiviral activity against RSV RSS with N protein N105D mutation in human Hep2 cells after 5 days by plaque reduction assay; type: functional, organism-based; settings: HEp-2, 120 h; outline: as §2
[32] = tested on: Respiratory syncytial virus; experiment: Antiviral activity against recombinant RSV expressing GFP infected HAE cells assessed as inhibition of viral replication at 20 uM by fluorescence microscopy; type: functional, organism-based
[33] = tested on: Respiratory syncytial virus; experiment: Antiviral activity against RSV RSS with N protein […] mutation in human Hep2 cells after 5 days by plaque reduction assay; type: functional, organism-based; settings: HEp-2, 120 h; outline: as §2
[34] = Toxicity in recombinant RSV expressing GFP infected HAE cells assessed as alteration of cilium beat frequency at 20 uM for 7 days; settings: human, 168 h
Outline: (§3)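 Differentiated human airway epithelial cultures exposed to 20 μM compound for 7 days. Scored for gross cytotoxicity, leakage of basolateral fluid to the apical surface, and cilium beat frequency.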

[35] = Toxicity in recombinant RSV expressing GFP infected HAE cells assessed as leakage of basolateral fluid to apical surface at 20 uM for 7 days; settings: human, 168 h; outline: as §3
Metapneumovirus = experiment: Antiviral activity against human Metapneumovirus infected human Hep2 cells after 5 days by plaque reduction assay; type: functional, organism-based; settings: HEp-2, 120 h; outline: as §2
[36] = tested on: Respiratory syncytial virus; experiment: Antiviral activity against recombinant RSV expressing GFP infected HAE cells assessed as inhibition of viral replication at 10 uM by fluorescence microscopy; type: functional, organism-based
[37] = tested on: Respiratory syncytial virus; experiment: Antiviral activity against recombinant RSV expressing GFP infected HAE cells assessed as inhibition of viral replication at 1 uM by fluorescence microscopy; type: functional, organism-based
Human respirovirus 3 = experiment: Antiviral activity against Parainfluenza virus type 3 infected human Hep2 cells after 5 days by plaque reduction assay; type: functional, organism-based; settings: Human respirovirus 3, HEp-2, 120 h; outline: as §2
[38] = tested on: Respiratory syncytial virus; experiment: Antiviral activity against 1.5 MOI RSV RSS infected human Hep2 cells assessed as inhibition of virus-induced cell death after 6 days by XTT assay; type: functional, organism-based; settings: HEp-2, 144 h
[39] = tested on: Respiratory syncytial virus; experiment: Drug resistance, ratio of EC50 for RSV RSS with N protein I129L plus L139I mutant mutation to EC50 for wild type RSV RSS; type: functional
Human respirovirus 1 = experiment: Antiviral activity against Parainfluenza virus type 1 infected human Hep2 cells after 5 days by plaque reduction assay; type: functional, organism-based; settings: Human respirovirus 1, HEp-2, 120 h; outline: as §2
[40] = Cytotoxicity against recombinant RSV expressing GFP infected HAE cells at 20 uM for 7 days; type: cell-based; settings: human, 168 h; outline: as §3

O=c1n(Cc2nc3ccccc3n2CCCCO)c2cnccc2n1C1CC1
Activity [1]: inactive | Activity [2]: 50% | Activity [3]: Active

COc1cc(S(C)(=O)=O)ccc1C(=O)N[C@H]1N=C(c2ccccc2)c2ccccc2NC1=O
fold change (FC) [4]: 42.3 | EC50 [5]: 500 nM | EC50 [6]: 430 nM | EC50 [7]: 390 nM | EC50 [8]: 16900 nM | selectivity ratio [9]: > 100 | CC50 at 144 h [10]: > 50000 nM | EC50 [11]: 400 nM | EC50 [12]: 1300 nM | EC50 [13]: 500 nM

NC(=O)c1ncn([C@@H]2O[C@H](CO)[C@@H](O)[C@H]2O)n1 [RIBAVIRIN]
fold change (FC) [4]: 0.85 | EC50 [5]: 13300 nM | EC50 [14]: 19000 nM | EC50 [6]: 29000 nM | EC50 [7]: 16800 nM | EC50 [8]: 17600 nM | EC50 [11]: 20700 nM | EC50 [12]: 25300 nM | EC50 [13]: 11500 nM

O=C(Nc1ccccc1F)N[C@H]1N=C(c2ccccc2)c2ccccc2NC1=O [RSV-604]
fold change (FC) [4]: 50.7 | EC50 [5]: 900 nM | EC50 [15]: 2700 nM | EC50 (Bovine orthopneumovirus): 300 nM | fold change (FC) [16]: 3.9 | fold change (FC) [17]: 7 | EC50 [18]: 1400 nM | EC50 [14]: 500 nM | EC50 [6]: 600 nM | EC50 [19]: 6700 nM | Activity [20]: Active | EC50 [7]: 800 nM | Activity [1]: Active | EC50 [8]: 30400 nM | EC50 [21]: 800 nM | EC50 [22]: 800 nM | selectivity ratio [9]: > 58 | fold change (FC) [23]: 5 | EC50 [24]: > 20000 nM | EC50 [25]: > 50000 nM | Activity [26]: Active | EC50 [27]: 1140 nM | CC50 at 144 h [10]: > 50000 nM | Activity [28]: Active | Activity [29]: Active | fold change (FC) [30]: 1.2 | EC50 [31]: 4780 nM | Activity [32]: Active | EC50 [33]: 6030 nM | Activity [34]: Not Active | EC50 [11]: 600 nM | Activity [35]: Not Active | EC50 (Metapneumovirus): > 50000 nM | Activity [36]: Active | Activity [37]: Active | EC50 (Human respirovirus 3): > 50000 nM | EC50 [38]: 2550 nM | EC50 [12]: 1700 nM | fold change (FC) [39]: >20 | EC50 (Human respirovirus 1): > 50000 nM | Activity [3]: Active | Activity [40]: Not Active | EC50 [13]: 860 nM

Source: ChEMBL document CHEMBL1143412, “RSV604, a novel inhibitor of respiratory syncytial virus replication” (Antimicrob Agents Chemother, 2007)
